Test system: MS2 coat protein
Assay: apparent Kd, MS2 coat protein; higher = weaker binding; RNA-MaP array; FMN 200 µM where present
In short: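 Each design was made on Illumina sequencing-chip clusters by stalled E. coli RNA polymerase and titrated with SNAP-549-labelled MS2 coat protein from 0.7 or 1.5 nM, doubling to 3 µM, in the absence and then the presence of constant ligand. The buffer was 100 mM Tris-HCl pH 7.5, 80 mM KCl, 4 mM MgCl2, BSA, DTT, yeast tRNA and Tween-20. The apparent Kd is the median of filtered per-cluster fits of binding curves, with green signal normalised to red-channel RNA signal and control-cluster median Fmax.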

[1] = designed as: OFF switch for flavin mononucleotide, no ligand
[2] = ligand present: flavin mononucleotide, designed as: OFF switch for flavin mononucleotide
[3] = designed as: ON switch for flavin mononucleotide, no ligand
[4] = ligand present: flavin mononucleotide, designed as: ON switch for flavin mononucleotide

| Sequence | apparent Kd [1] | apparent Kd [2] | apparent Kd [3] | apparent Kd [4] |
| --- | --- | --- | --- | --- |
| UUUUAGGUAGGAUAUACAUUUUUUUUAUUAUCCUCAUUAUUACAUGAGGAUCACCCAUGUAGAAGGACCAUUUU | 215 nM | 341 nM |  |  |
| AUGGGCUAAGGAUAUAGACGACGACACAUGAGGAUCACCCAUGUCAGUAAUGGGUCUUGGCUAGAAGGUAGAACCC | 44.5 nM | 72.7 nM |  |  |
| AAAACUCACGUAGGAUAUCAUUCCUUAAGGUAGUGAGAAGGACGUGACUACAUGUCCUUGAACAUGAGGAUCACCCAUGUAGGC | 49.5 nM | 55.4 nM |  |  |
| CAUUAUUAUCGAGGAUAUCCUAUUGAAAUUCUGGGAGAAGGCGGACUCAACAUGAGGAUCACCCAUGUGAGACGGAUGCUAGGG | 20.2 nM | 15.8 nM |  |  |
| CGCUGUCACGCAGGAUAUGCAUUGGAUUACAAUGCAGAAGGGCGAUCACAUGAGGAUCACCCAUGUGUAGACAGUGAAGAAGAG |  |  | 728 nM | 47.1 nM |
| AUAUAUAUUAGAGGAUAUGUGUUCAUGUUACAUGAGGAUCACCCAUGUUUAGGUUGAUUGAUCUUACAGAAGGCUAUACAAUGA | 97.2 nM | 78.5 nM |  |  |
| CAUAUGGGAGGAUAUGCAUAGAUAAAGAAACAUGUUCAACCACAUGAGGAUCACCCAUGUAGAAGGCCCAUAUG | 29.6 nM | 162 nM |  |  |
| UUAUACGUUGAGGAUAUGCGAUUUAGUAUAGUUGUAGAAGGCGAUACAUGAGGAUCACCCAUGUUUAUGGGCAU | 328 nM | 257 nM |  |  |
| UACCCUUGUGAGAAGGCGCCGCAGAUUUUACGGCGAGGAUAUCACAUGAGGAUCACCCAUGUUCCUGAGCCUACAAGUGUGGGC | 338 nM | 313 nM |  |  |
| UAUGUGUCAGGAUAUUGUUAAUUUAGUUGUUUGUAUUAGUUCGAGAAGGGACAUGAGGAUCACCCAUGUUGUUU | 31.9 nM |  |  |  |
| CCCGAGGAAGGAUAUACAUGAGGAUCACCCAUGUGCGUUGGGACUGGCGUAGUCUUCAGUAGAAGGUCCGCGCC | 18.5 nM | 17.5 nM |  |  |
| GUCACGUAAGGAUAUCAUUAGUUGGACAUGAGGAUCACCCAUGUGAGACUAACUCCGGCGUGAGAAGGUGCGUUAA | 13.4 nM | 16.7 nM |  |  |
| GGGUACAUCGGAGGAUAUCAUGUAAAUACAUGAGGAUCACCCAUGUCGAUGGAUACAUCGGAGAUUGAGAAGGCCGAUGUACCG |  |  | 13 nM | 5.34 nM |
| CACUCGUGUCUAGGAUAUGAGUGACAAGCGCGAGAUUUCCUCGCCGCUAGCUCAGAAGGAGACAUGAGGAUCACCCAUGUAAGG | 90 nM | 24.4 nM |  |  |
| AUGUUACAUGAGGAUCACCCAUGUCAGGAUAUCUAUCAUAGCAUAGAAAUAUGCGGGUAGAGAAGGGACUAUCC | 15.4 nM | 13.8 nM |  |  |
| GUGAAGUGAGGAUAUACGAGAGAGGCUGAACCGGACGAGAAGUAGAAGGCACAUGAGGAUCACCCAUGUACGGG |  | 236 nM |  |  |
| AAGAUGCGGAUAGGAUAUGGAAAUAAAUAAAGACCAGAAGGAUUGGUCACACAACAUGAGGAUCACCCAUGUGUGUGUUGUGAA | 13.9 nM | 10.6 nM |  |  |
| GCAGGGUAUGAGAAGGCAUAAUUUAUCUUACCACAUGUUUACAUGAGGAUCACCCAUGUUUCCUAUGAGGAUAUCAUACCGUGC | 12.4 nM | 9.98 nM |  |  |
| UUGGACGUCGUAGGAUAUGUAGGAUAUUCCUACAUGAGGAUCACCCAUGUUGACAUGGAAUAAGGACAGAAGGACGAUGUCCAU |  |  | 23.4 nM | 5.28 nM |
| CGAUAACAUAGUUAUCCGUAACGGACAUGAGGAUCACCCAUGUAGGAUAUGUUACUAAACUAGUAACAGAAGGACAUGAGUCUU |  | 295 nM |  |  |
| UUUAAACAGUCAGGAUAUGUAACGCACAACGGCGCAGAAGGGACAUGAGGAUCACCCAUGUUAUGGUUCUGGUACUAUGACGUU | 18.4 nM | 22.9 nM |  |  |
| CAGUACUGUCGAGAGGAUAUGCGGUGAUGGACAUGAGGAUCACCCAUGUUAGCGACAGCAUCACGGCAGAAGGCUCUACUGCUGC |  |  | 47.9 nM | 17.2 nM |

From the EternaBench riboswitch data
